Published values pooled from the literature.
Protocols differ between the studies behind these lines.
Pancreatic alpha-amylase: Pancreatic alpha-amylase (Homo sapiens, UniProt P04746)
ALDH1A3: Retinaldehyde dehydrogenase 3 (ALDH1A3, Homo sapiens, UniProt P47895)
PADI4: Protein-arginine deiminase type-4 (PADI4, Homo sapiens, UniProt Q9UM07)
MAOB: Amine oxidase [flavin-containing] B (MAOB, Homo sapiens, UniProt P27338)

COc1cc(/C=N/NC(=S)N/N=C\c2ccc(Cl)c(Cl)c2)ccc1Oc1ccnc2cc(Cl)ccc12  IC50 (Pancreatic alpha-amylase; enzyme activity, inhibitor, absorbance): 45.7 µM
O=C(N[C@@H](CSCc1ccccc1)C(=O)NO)c1ccccc1  IC50 (Lactoylglutathione lyase (GLO1, Homo sapiens, UniProt Q04760); enzyme activity, inhibitor): 5.27 µM
O=C(CCNC(=O)CNC(=O)CC(c1ccccc1)(c1ccccc1)c1ccccc1)NCC1CCN(Cc2ccc(F)cc2)CC1  IC50 (Muscarinic acetylcholine receptor M4 (CHRM4, Homo sapiens, UniProt P08173); ligand displacement, radioligand; cell membranes): 11.6 µM
CN1CCC(CNc2ccc3ncc(-c4cccc(OC(F)(F)F)c4)n3n2)CC1  IC50 (Histamine H1 receptor (HRH1, Homo sapiens, UniProt P35367); calcium signal, antagonist): 8.45 µM
Cc1ccc(-c2ccccc2C=O)c(C)c1  IC50 (ALDH1A3; enzyme activity, inhibitor): 43.5 µM
COc1ccc(N(Cc2nc(-c3ccc(F)cc3)cs2)C(=O)CCCCCC(=O)NO)cc1  IC50 (Histone deacetylase 9 (HDAC9, Homo sapiens, UniProt Q9UKV0); enzyme activity, inhibitor): > 10 µM
COc1cc(/C=N/NC(=S)N/N=C/c2ccc(C=O)cc2)ccc1Oc1ccnc2cc(Cl)ccc12  IC50 (Pancreatic alpha-amylase; enzyme activity, inhibitor, absorbance): 58.7 µM
Nc1nc2c(s1)C(c1ccccc1Cl)CC(=O)N2 (stereo not drawn)  IC50 (ALDH1A3; enzyme activity, inhibitor): < 10 µM
N=C(CCl)NCCC[C@H](NC(=O)c1ccc2cc(B(O)O)ccc2c1)C(=O)NCc1ccccc1  IC50 (PADI4; enzyme activity, inhibitor, fluorescence; with preincubation): 0.36 µM
COc1cc(/C=N/NC(=S)N/N=C/c2ccc(Br)s2)ccc1Oc1ccnc2cc(Cl)ccc12  IC50 (Pancreatic alpha-amylase; enzyme activity, inhibitor, absorbance): 39.1 µM
CN1CCN(c2nc(-c3cc4cc(Br)ccc4oc3=O)cs2)CC1  IC50 (Carbonic anhydrase 9 (CA9, Homo sapiens, UniProt Q16790); enzyme activity, inhibitor): 1.35 µM
N=C(CCl)NCCC[C@H](NC(=O)c1ccc2cc(-c3ccc4nncn4c3)ccc2c1)C(=O)NCc1ccccc1  IC50 (PADI4; enzyme activity, inhibitor, fluorescence; with preincubation): 0.488 µM
Cc1cc(O)c(-c2ccc([C@@H](C)CN(C)C)cc2)c2c1[nH]c(=O)c1sccc12  IC50 (Cyclin-dependent kinase 18, with cyclin Y (CDK18, Homo sapiens, UniProt Q07002); enzyme activity, inhibitor): > 1 µM
N=C(CCl)NCCC[C@H](NC(=O)c1cnc2cc(O)ccc2c1)C(=O)NCc1ccccc1  IC50 (PADI4; enzyme activity, inhibitor, fluorescence; with preincubation): 0.342 µM
O=C(Nc1ccccc1)c1ccc2c(c1)C(=O)NC2=O  IC50 (MAOB; enzyme activity, inhibitor): 3.25 µM
N=C(CCl)NCCC[C@H](NC(=O)c1cnc2cc(Br)ccc2c1)C(=O)NCc1ccccc1  IC50 (PADI4; enzyme activity, inhibitor, fluorescence; with preincubation): 0.409 µM
O=C(Nc1cc(Cl)cc(Cl)c1)c1ccc2c(c1)C(=O)NC2=O  IC50 (MAOB; enzyme activity, inhibitor): 0.055 µM
N=C(CCl)NCCC[C@H](NC(=O)c1ccc(O)cc1)c1nc2ccccc2[nH]1  IC50 (PADI4; enzyme activity, inhibitor, fluorescence; with preincubation): 0.718 µM
O=C(Nc1cccc(Br)c1)c1ccc2c(c1)C(=O)NC2=O  IC50 (MAOB; enzyme activity, inhibitor): 0.18 µM
N=C(CCl)NCCC[C@H](NC(=O)c1cccc(-c2ccc(B(O)O)cc2)c1)c1nc2ccccc2[nH]1  IC50 (PADI4; enzyme activity, inhibitor, fluorescence; with preincubation): 0.588 µM
COc1cc(/C=N/NC(=S)N/N=C\c2ccc(CCl)cc2)ccc1Oc1ccnc2cc(Cl)ccc12  IC50 (Pancreatic alpha-amylase; enzyme activity, inhibitor, absorbance): 58.4 µM
